Compound activity from PubChem BioAssay.
HIF act – HIF pathway transcriptional activators, primary screen, cell-based, U2OS HRE-luciferase, luminescence; U2OS HRE-luciferase reporter; normalized: DMSO 0%, desferrioxamine 100%; activation, % at 7.5 µM (by protocol); 300,000 tested, 0.32% active; AID 1910, 2009;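 active = mean activation of at least 10% of the iron chelator positive control signal, with at least half of replicates also reaching 10%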
PP5 primary – PP5 phosphatase inhibitors, primary screen, biochemical, fluorescence. Serine/threonine-protein phosphatase 5 (Homo sapiens), P53041. purified PP5c, OMFP substrate fluorescence. inhibition, % at 6.7 µM. 320,000 tested, 0.18% active. AID 1987, 2009;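 active = inhibition above the campaign's mean inhibition across all tested compounds plus 3 SD, cut at about 9.5% in these data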;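 also: 0% = DMSO only and 100% = 100 µM cantharidin control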
PP1 counter – PP1-alpha phosphatase inhibitors, primary screen, counter-screen for PP5 inhibitor project, biochemical, fluorescence, OMFP substrate, single point; 320,000 tested, 0.9% active; Serine/threonine-protein phosphatase PP1-alpha catalytic subunit (Homo sapiens), P62136; AID 2235, 2010; inhibition, % at 6.7 µM; purified PP1alpha;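 active = inhibition above the mean inhibition of all tested compounds plus 3 SD, computed separately for each screening campaign, cut at about 15% in these data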
Target sequence (P62136 whole entry, looked up): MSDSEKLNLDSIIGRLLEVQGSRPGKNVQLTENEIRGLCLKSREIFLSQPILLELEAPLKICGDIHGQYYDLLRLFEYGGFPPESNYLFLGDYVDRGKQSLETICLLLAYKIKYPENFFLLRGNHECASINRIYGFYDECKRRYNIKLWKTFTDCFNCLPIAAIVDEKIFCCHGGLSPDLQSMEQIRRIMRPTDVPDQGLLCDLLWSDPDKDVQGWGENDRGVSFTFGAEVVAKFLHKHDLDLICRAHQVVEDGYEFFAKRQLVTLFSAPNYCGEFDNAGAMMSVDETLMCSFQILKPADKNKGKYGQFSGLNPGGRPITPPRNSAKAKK
HCV NS3 hel inh – inhibitors of HCV NS3 helicase, primary screen, biochemical, Cy5 molecular beacon fluorescence. 290,000 tested, 0.56% active. AID 1800, 2009. inhibition, % at 10.9 µM. NS3 helicase DNA unwinding;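 active = inhibition above the mean of all tested compounds plus 3 SD, set per campaign, cut at about 35% in these data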;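 also: 0% = DMSO wells and 100% = thioflavine S control wells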
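assay system = NS3 helicase fragment of HCV | buffer or medium = MOPS pH 6.5, MgCl2, DTT, Tween20, BSA | timing = 60 min unwinding reaction at 25 °C after ATP addition | signal = Cy5 beacon fluorescence read at start and 1 h | read-out basis = % inhibition of unwinding | control set = low DMSO, high thioflavine S at 110 µM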
DNA FID counter-1 – compounds displacing fluorescent DNA intercalator, primary screen, artefact control for HCV NS3 helicase inhibitor project, biochemical, FID fluorescence; DNA fluorescent intercalator displacement; inhibition, % at 7.9 µM; 290,000 tested, 0.17% active;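 also: 0% = vehicle and 100% = reference compound; higher means more ethidium bromide displaced from hairpin DNA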
NS3 hel confirm – HCV NS3 helicase inhibitors, retest, confirmation, biochemical, Cy5 molecular beacon fluorescence, triplicate; inhibition, % at 10.9 µM; 1,600 tested, 31% active; shares compounds with HCV NS3 hel inh; NS3 helicase DNA unwinding;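 active = inhibition above the mean of all tested compounds plus 3 SD, cutoff set per campaign, cut at about 36% in these data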
DNA FID counter-2 – compounds displacing fluorescent DNA intercalator, artefact control for HCV NS3 helicase inhibitor project, biochemical, FID fluorescence, triplicate | 1,600 tested, 4% active | shares compounds with HCV NS3 hel inh | inhibition, % at 7.9 µM | DNA fluorescent intercalator displacement | AID 1945, 2009;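 also: 0% = vehicle and 100% = reference compound; higher means more displacement of ethidium bromide from the DNA hairpin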
DNA FID DR – compounds displacing fluorescent intercalator from DNA, dose response, counter-screen for HCV NS3 helicase inhibitor project, biochemical, fluorescence. fluorescent intercalator displacement from DNA. shares compounds with HCV NS3 hel inh. 120 tested, under 10 active. IC50, µM; call rule not given here
* hit, by the source's call; x = no result given. Only some compounds are listed: those with a hit (about 1.9% of all), similar ones and a draw of the others. Rule as the data show it, unless noted: active = inhibition above about 37%; inactive = the rest.

SMILES	HIF act	PP5 primary	PP1 counter	HCV NS3 hel inh	DNA FID counter-1	NS3 hel confirm	DNA FID counter-2	others
CCN1CCN(c2ccc(NC(=O)COc3ccccc3Cl)cc2)CC1	2	1	-8	-6	8	x	x
O=S(=O)(Nc1nc2ccccc2nc1NCC1CCCO1)c1ccc(F)cc1 (stereo not given)	0	0	-6	42*	-50	-6	-29
COc1ccc2oc(=O)c(-c3nnc(NCc4ccco4)s3)cc2c1	4	2	12	37*	1	-5	23
O=C(O)c1cc(-c2ccc(/C=c3\sc4nc5ccc(Br)cc5n4c3=O)o2)ccc1Cl	-1	-1	11	38*	-2	73*	9
O=C(CSCc1cc(=O)n2ccsc2n1)Nc1ccccc1	0	-2	0	0	-3	x	x
COc1ccc(C(=O)c2coc3c2C(=O)C(=O)c2ccccc2-3)cc1	2	3	0	41*	-9	-8	-3
CCN(CC)S(=O)(=O)c1cc(OC)ccc1N=Nc1ccc(O)c2ncccc12	4	x	x	50*	-24	68*	-3
O=C(CN1CCC(C(=O)O)CC1)Nc1ccccc1Oc1ccccc1	-1	0	-1	37*	-9	-13	-18
COC(=O)c1c(C)oc2ccc(OC(=O)c3cccs3)cc12	0	1	1	-2	-4	x	x
O=c1c(C(c2ccc(Cl)cc2)c2c(O)nc3n(c2=O)CCS3)c(O)nc2n1CCS2	0	1	-8	47*	-5	23	2
CCCCCCCCCCCCN1C/C(=C\C(=O)OCC)c2cc(C(F)(F)F)ccc2S1(=O)=O	0	3	4	25	-19	x	x
C=CCn1nnnc1-c1cc(Cl)cc(Cl)c1	-1	-1	-1	-2	-2	x	x
C#CCOCCOCCOCCNc1nc(N2CCN(C(=O)Cn3cc(CCCN=C(N)N)nn3)CC2)nc(N2CCN(C(=O)[C@H]([C@@H](C)CC)n3cc(CCCCN)nn3)CC2)n1	x	1	-3	x	x	x	x
O=c1ccc(N=Nc2ccccc2)ccc1O	1	0	8	51*	-11	48*	-2	DNA FID DR=>79
CCOc1ccccc1N1Cc2ccccc2C1	-2	3	11	9	-3	x	x
Cc1cccc(NC(=O)CSc2nc3nc(C)cc(C)n3n2)c1	-1	2	-1	-15	-11	x	x
Cc1cccc(C(=O)Nc2ccc(C(=O)N/N=C/c3ccc(C)o3)cc2)c1	1	4	9	41*	-16	-16	-20
O=C(Nc1cccc(-n2cnnn2)c1)c1ccccc1Br	0	2	-2	53*	-3	-9	4
CCCC1=C(C(=O)OCC)C(c2ccncc2)n2ncnc2N1 (stereo not given)	0	2	-2	1	-3	x	x
Oc1c(Br)cc(Cl)cc1C=Nc1ccc(N2CCOCC2)cc1	0	3	1	43*	5	13	13
Oc1ccc(C[C@@H]2CNCCN2CCc2cc(C(F)(F)F)cc(C(F)(F)F)c2)cc1	2	0	1	x	x	x	x
CC(C)CC(=O)Nc1nnc(SCC(=O)NCC2CCCO2)s1 (stereo not given)	0	2	0	0	-8	x	x
O=[N+]([O-])c1cc(Cl)ccc1N1CCCCC1	0	0	-2	-11	1	x	x
COc1ccccc1-n1c(SCC(=O)NC(C)(C)C)nc(O)cc1=O	0	1	1	36*	-46	-18	3
CCC(=O)Nc1cccc(-n2nnnc2SCC(=O)NCc2ccco2)c1	0	3	4	1	1	x	x
SMILES	HIF act	PP5 primary	PP1 counter	HCV NS3 hel inh	DNA FID counter-1	NS3 hel confirm	DNA FID counter-2	others
COC(=O)c1ccc(N2NC(=O)/C(=C/c3cc(OC)c(O)c(OC)c3)C2=O)cc1	1	1	8	61*	4	17	13
CC1(C)CC2=C(CO1)C(=S)NC(c1ccccc1)N2CC1CCCO1 (stereo not given)	0	-1	-1	-15	-5	x	x
COc1cccc(/C=C2/C(=O)NN(c3ccc(Br)cc3)C2=O)c1O	-17	x	x	38*	-3	58*	8
CN1CCN(CC(=O)N(C)c2nc(-c3ccccc3)cs2)CC1	2	2	-1	49*	16	-2	22
C#CCN1C(=O)S/C(=C\c2ccc(-c3ccc(Cl)c(C(=O)O)c3)o2)C1=O	2	0	7	40*	-14	56*	-14
CN(C(=O)COC(=O)C1COc2ccccc2O1)c1c(N)n(Cc2ccccc2)c(=O)[nH]c1=O (stereo not given)	0	-2	-6	x	x	x	x
COC(c1ccc(Cl)cc1)(c1ccc(Cl)cc1)C(Oc1nc(C)cc(C)n1)C(=O)O (stereo not given)	-1	0	-1	37*	-29	36*	-4
O=c1cc(-c2ccccc2)nc2cc(-c3ccc(F)cc3)[nH]n12	1	5	9	x	x	x	x
O=C(O)c1ccc(N/N=C/c2ccc(-c3cccc(Cl)c3)o2)cc1	2	3	5	-8	-15	x	x
O=C(O)c1nn(Cc2csc(-c3ccccc3)n2)c(=O)c2ccccc12	1	1	-3	48*	-41	8	-23
COc1ccc2ccccc2c1C(=O)/C=C\c1ccoc1	-1	0	0	55*	-20	9	4
O=C1CSC(=S)N1/N=C/C=C/c1ccccc1	1	2	0	39*	-41	7	10
CCc1nnc(NC(=O)CCC(=O)N2CCN(Cc3ccc(F)cc3)CC2)s1	0	1	-2	9	-32	x	x
NS(=O)(=O)c1cc(C(=O)N2CCNC(=O)C2)ccc1Cl	-1	-2	-7	9	-2	x	x
CCOC(=O)c1ccc(N2C(=O)c3n[nH]c(-c4ccco4)c3C2c2ccc([N+](=O)[O-])cc2)cc1 (stereo not given)	-1	3	13	38*	-34	20	-31
CC(=O)N=c1sccn1CC(O)c1ccc(Br)cc1 (stereo not given)	-11	-1	-2	-4	-10	x	x
O=C(CSc1nnc2sc3ccccc3n12)NCc1ccc2c(c1)OCO2	0	1	-1	x	x	x	x
